NPY-Y2 antag – antagonists of human neuropeptide Y receptor Y2. inhibition, % at 2.7 µM. P49146. NPY-Y2 expressing cells, antagonist mode. hit rate 0.99% among 140,000; in the data active = inhibition above about 17%;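 also: 0% = vehicle with agonist challenge and 100% = reference antagonist with challenge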
NPY-Y2 PAM-ag – human NPY-Y2 potentiation or agonism, primary screen | P49146 | cells expressing NPY-Y2, potentiator/agonist read-out | activation, % at 3.6 µM | hit rate 0.45% among 220,000 | AID 1359; in the data active = activation above about 27%;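 also: cells stimulated with NPY near EC25 plus isoproterenol at EC100; 0% = vehicle plus submaximal agonist and 100% = vehicle plus saturating agonist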
EP2 modulator – modulates human prostaglandin E2 receptor EP2 signaling; P43116; EP2-expressing cells, cAMP HTRF FRET, PGE2 co-stimulation; induction, % at 25 µM; hit rate 0.83% among 260,000;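 active = compounds whose cAMP rise, as percent of the full-agonist control response, exceeds 60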;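 also: rat C6 glioma line stably carrying human EP2 under a CMV promoter; the protocol text gives 20 µM as final concentration; 100% = response of wells given 1 µM PGE2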
Target sequence (P43116 whole entry, looked up): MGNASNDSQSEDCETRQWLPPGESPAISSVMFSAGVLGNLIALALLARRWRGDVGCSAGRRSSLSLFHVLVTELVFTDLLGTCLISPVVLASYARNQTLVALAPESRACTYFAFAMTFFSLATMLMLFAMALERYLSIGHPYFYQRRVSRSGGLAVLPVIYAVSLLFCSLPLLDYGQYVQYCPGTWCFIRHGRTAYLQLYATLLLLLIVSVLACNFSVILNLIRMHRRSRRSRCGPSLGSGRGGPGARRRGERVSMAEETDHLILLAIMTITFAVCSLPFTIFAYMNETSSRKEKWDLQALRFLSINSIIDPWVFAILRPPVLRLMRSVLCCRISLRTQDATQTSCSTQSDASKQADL
EP2 antag – blocks the human prostaglandin E2 receptor EP2; P43116; C6 glioma cells expressing human EP2, cAMP TR-FRET; cells stimulated with saturating PGE2; inhibition, % at 25 µM; hit rate 0.52% among 260,000;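 active = percent inhibition above 40 after rounding to a whole number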;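 also: rat C6 glioma host cells with rolipram phosphodiesterase inhibitor present; the protocol text gives 20 µM as final concentration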
NPY1 pot ag – potentiators or agonists of human neuropeptide Y receptor Y1; P25929; NPY-Y1 expressing cells, potentiator/agonist activation; activation, % at 3.6 µM; hit rate 0.37% among 220,000; AID 1304; in the data active = activation above about 33%, passing the limit was not always enough;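 also: cells stimulated with NPY at EC10 then isoproterenol at EC100; 0% = low agonist plus stimulus and 100% = saturating agonist plus stimulus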
NPY-Y1 antag – antagonists of human neuropeptide Y receptor Y1; P25929; HEK293-CNG Y1 cells, membrane potential fluorescence; NPY at EC95, then isoproterenol; inhibition, % at 3.6 µM; hit rate 1% among 200,000;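 active = inhibition above the campaign mean inhibition of all tested compounds plus 3 SD, cut at about 20% in these data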;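 also: 0% = DMSO wells given NPY plus isoproterenol and 100% = isoproterenol alone without NPY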
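Benchmarks – high control isoproterenol alone, low control NPY with isoproterenol · Material – HEK293 Y1/CNG channel cell line · Times – dye 3 h, compound 60 min room temperature, stimulation 45 min · Probe or stimulus – NPY (25 nM), isoproterenol (1 µM), Ro 20-1724 (25 µM) · Evaluation – % inhibition of NPY effect · Signal – fluorescence, membrane potential probe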
NPY1 antag ctr – counter-screen for NPY-Y2 antagonists: human NPY-Y1 antagonism; shares compounds with NPY-Y2 antag; cell-based NPY-Y1 antagonism counterscreen; inhibition, % at 3.6 µM; hit rate 19% among 710; AID 1256; in the data active = inhibition above about 20%;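 also: cells challenged with NPY then isoproterenol with cAMP sensed through a CNG channel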
NPY2 antag conf – human NPY-Y2 antagonism, confirmation; shares compounds with NPY-Y2 antag; HEK293 NPY-Y2 CNG channel, membrane potential fluorescence; inhibition, % at 2.8 µM; hit rate 32% among 710;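 active = mean inhibition of triplicate wells above the hit cutoff set in the primary screen, cut at about 17% in these data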;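 also: 0% = DMSO with NPY challenge and 100% = BIIE0246 high control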
EP2 cAMP induct – human EP2 receptor cAMP induction, negative in counter-screens; C6 glioma EP2 cells, cAMP HTRF induction; plus low (about EC15) PGE2 agonist; hit rate 47% among 1,300; shares compounds with EP2 modulator; calls only at 20 µM (by protocol); AID 1080;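 active = cAMP induction above 50% in the main assay while under 30% in all four parallel counter assays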;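 also: rat C6 glioma cells stably expressing human EP2 receptor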
NPY-Y2 pot conf – human NPY-Y2 potentiation or agonism, confirmation; activation, % at 3.6 µM; cell-based NPY-Y2 potentiator/agonist assay; hit rate 20% among 450; shares compounds with NPY-Y2 PAM-ag; in the data active = activation above about 33%
NPY-Y1 counter – counter-screen for NPY-Y2 potentiators or agonists: NPY-Y1 potentiators or agonists; activation, % at 3.6 µM; shares compounds with NPY-Y2 PAM-ag; hit rate 20% among 450; Y1 HEK293-CNG cells, membrane potential fluorescence; in the data active = activation above about 45%;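 also: cells stimulated with submaximal NPY then isoproterenol with phosphodiesterase inhibitor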
NPY-Y1 agonist 2 – human NPY-Y1 agonism as NPY-Y2 potentiator counter-screen; shares compounds with NPY-Y2 PAM-ag; HEK293 Y1-CNGC, membrane potential fluorescence; activation, % at 3.6 µM; hit rate 37% among 450;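 active = activation above the mean of DMSO-only control wells plus 3 SD, cut at about 18% in these data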;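 also: cells stimulated with 1 µM isoproterenol plus the PDE inhibitor Ro 20-1724; 0% = isoproterenol with DMSO and no NPY and 100% = 40 nM NPY; Y1 agonists lower the membrane potential dye signal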
CNGC inhibitor – counter-screen for NPY-Y2 potentiators: inhibitors of CNG channel activity; shares compounds with NPY-Y2 PAM-ag; HEK293-CNG parental, isoproterenol cAMP, membrane potential fluorescence; inhibition, % at 3.6 µM; hit rate 32% among 450;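 active = inhibition above the control-well mean plus 3 SD of those wells, cut at about 22% in these data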;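 also: 0% = DMSO with isoproterenol and 100% = DMSO without isoproterenol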
Y2 agonist ctr – NPY-Y2 agonism, counter-screen for Y2 potentiators; activation, % at 3.6 µM; AID 1710; HEK293 Y2/CNGC cells, membrane potential fluorescence, agonist mode; hit rate 56% among 450; shares compounds with NPY-Y2 PAM-ag;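 active = activation above the mean of solvent-only control wells plus 3 SD, cut at about 10% in these data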;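 also: cells stimulated by isoproterenol with no NPY added so direct agonism is tested; 0% = DMSO with isoproterenol alone and 100% = NPY at EC100 plus isoproterenol; agonism lowers probe fluorescence through less cAMP and CNG channel opening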
Starred values were filed as active, the others as inactive; i = inactive; . = no result given; + = active, no number. This is a sample that favours compounds with a hit; in the whole collection about 2.8% have one here.

SMILES	NPY-Y2 antag	NPY-Y2 PAM-ag	EP2 modulator	EP2 antag	NPY1 pot ag	NPY-Y1 antag	EP2 cAMP induct	others
CCOc1nc(-c2ccccc2O)nc2ccccc12	6	-1	81*	6	-28	2	+
Cn1c(=O)c2c(nc(SCC(=O)N3CCc4ccccc43)n2Cc2ccc(Cl)cc2)n(C)c1=O	.	.	21	23	.	.	.
CCn1c(CNS(=O)(=O)c2ccc(C)cc2)nnc1SCC(=O)Nc1cc(C)on1	.	.	-6	7	.	.	.
CCCS(=O)(=O)Nc1c(C(=O)OC)[nH]c2ccccc12	1	-4	20	10	-29	1	.
c1ccc(C(Cc2nc(-c3ccncc3)no2)c2ccccc2)cc1	23*	42*	38	.	38	3	.	NPY1 antag ctr=9;NPY2 antag conf=4;NPY-Y2 pot conf=14;NPY-Y1 counter=-11;NPY-Y1 agonist 2=2;CNGC inhibitor=-9;Y2 agonist ctr=2
CNC[C@H](O)c1ccc(O)c(O)c1	1	60*	86*	10	61	-3	i	NPY-Y2 pot conf=59*;NPY-Y1 counter=48*;NPY-Y1 agonist 2=71*;CNGC inhibitor=58*;Y2 agonist ctr=49*
Cc1cc(C)c2[nH]c(=O)c(C(c3nnnn3C(C)(C)C)N(Cc3ccccc3)Cc3ccco3)cc2c1 (configuration not stated)	.	.	17	9	.	.	.
CCc1nccn1CCC(=O)N1CCC2(CC1)NC(=O)c1cccnc1N2CC	.	.	-1	.	.	.	.
CC/C(=C\C1CCCCC1)C(NP(=O)(c1ccccc1)c1ccccc1)c1ccccc1 (configuration not stated)	23*	0	70*	5	-20	18	+	NPY1 antag ctr=38*;NPY2 antag conf=34*
Clc1ccc(OCCn2c(-c3ccco3)nc3ccccc32)cc1	31*	-25	16	13	-44	19	.	NPY1 antag ctr=32*;NPY2 antag conf=12
CCCC(O)(CCC)C(=O)NN(C(=O)OC)c1ccccc1	20*	-19	44	6	-14	15	.	NPY1 antag ctr=8;NPY2 antag conf=11
CCn1nc(C(=O)OCC(=O)c2cc(C)n(Cc3cccs3)c2C)c2ccccc2c1=O	24*	-24	2	8	-15	17	.	NPY1 antag ctr=20;NPY2 antag conf=25*
CCCSc1cc(=O)n(-c2ccccc2)nc1C(=O)OCC	19*	7	11	6	-8	3	.	NPY1 antag ctr=2;NPY2 antag conf=1
COc1cccc(CCNCc2cc3c(C)nn(-c4ccccc4)c3[nH]c2=O)c1	.	.	-23	15	.	.	.
CCOC(=O)c1sc2nc(C)nc(N3CCN(c4ncccn4)CC3)c2c1C	.	8	67*	9	13	-2	i
CN1c2ncccc2C(=O)NC12CCN(Cc1ccccc1)CC2	.	.	3	4	.	.	.
CCc1ccc(-c2nc(CN3CCC(C(=O)N4CCN(c5ccccn5)CC4)CC3)c(C)o2)cc1	17	-9	-11	.	-25	13	.
